Data set [1] deals with T1, Lysosomal acid glucosylceramidase (Homo sapiens) (UniProt P04062).
T1 sequence (whole entry): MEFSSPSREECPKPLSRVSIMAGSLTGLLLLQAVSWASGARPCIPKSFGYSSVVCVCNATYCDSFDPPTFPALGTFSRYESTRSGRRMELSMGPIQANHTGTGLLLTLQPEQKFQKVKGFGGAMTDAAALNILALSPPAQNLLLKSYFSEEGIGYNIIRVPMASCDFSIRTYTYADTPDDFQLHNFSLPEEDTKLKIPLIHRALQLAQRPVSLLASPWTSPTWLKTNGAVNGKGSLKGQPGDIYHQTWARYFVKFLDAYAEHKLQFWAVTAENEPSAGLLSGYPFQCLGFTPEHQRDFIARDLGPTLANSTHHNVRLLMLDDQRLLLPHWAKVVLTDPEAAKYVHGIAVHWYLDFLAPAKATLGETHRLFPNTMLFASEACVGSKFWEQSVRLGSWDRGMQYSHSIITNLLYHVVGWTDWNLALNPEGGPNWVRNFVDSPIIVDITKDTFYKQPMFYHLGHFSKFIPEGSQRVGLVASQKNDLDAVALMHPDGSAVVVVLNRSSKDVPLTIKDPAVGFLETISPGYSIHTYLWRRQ
Nature of the data set: Enzyme stabilization ratio of recombinant glucocerebrosidase activity at 48 degC to at 37 degC at 100 uM after 60 mins.

Data set [2] addresses T1, Lysosomal acid glucosylceramidase (Homo sapiens). Nature of the data set: Inhibition of glucocerebrosidase in human intact fibroblasts at 50 uM after 24 hrs by fluorometric analysis. The method in brief:
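Fibroblasts grown in MEM with 15% inactivated FCS, 37 °C, 5% CO2, passages 14–30. Plated in DMEM with aminocyclitol (50 μM final, from DMSO) for 24 h, washed with PBS. GCase assayed with 1 h incubation at 37 °C, stopped with 100 mM glycine-NaOH pH 10.6, fluorescence 355/460 nm. Untreated and treated cells in quadruplicate.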

Data set [3] concerns the target Oligo-1,6-glucosidase IMA1 (Saccharomyces cerevisiae S288c, UniProt P53051). The data set can be described thus: Inhibition of yeast alpha-glucosidase.
Data set [4] addresses T1, Lysosomal acid glucosylceramidase (Homo sapiens). The data set can be described thus: Thermal stabilization of recombinant glucocerebrosidase assessed as enzyme activity at 150 uM at 48 degC after 60 mins. The method in brief: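 GCase (2 mg/mL) heated at 48 °C, pH 7.4, with water (control) or compound at 10–150 μM final, for 20, 40 or 60 min. Then acetate-phosphate pH 5.0 and 4 mM 4-methylumbelliferyl β-D-glucoside in McIlvaine pH 5.2 added, 10 min at 37 °C. Stopped with glycine pH 10.6, 4-methylumbelliferone measured. Activity relative to identical assay at 37 °C. SR = relative activity with vs without inhibitor.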

The target in data set [5] is T2, Lysosomal acid glucosylceramidase (Homo sapiens, UniProt P04062).
T2 sequence (P04062 whole entry): T1 sequence (whole entry)
The data set can be described thus: Inhibition of recombinant glucocerebrosidase in McIlvaine buffer at pH 7.4 after 10 mins by fluorometric analysis.

In data set [6] the target is T3, Ceramide glucosyltransferase (Homo sapiens) (UniProt Q16739).
T3 sequence (whole entry): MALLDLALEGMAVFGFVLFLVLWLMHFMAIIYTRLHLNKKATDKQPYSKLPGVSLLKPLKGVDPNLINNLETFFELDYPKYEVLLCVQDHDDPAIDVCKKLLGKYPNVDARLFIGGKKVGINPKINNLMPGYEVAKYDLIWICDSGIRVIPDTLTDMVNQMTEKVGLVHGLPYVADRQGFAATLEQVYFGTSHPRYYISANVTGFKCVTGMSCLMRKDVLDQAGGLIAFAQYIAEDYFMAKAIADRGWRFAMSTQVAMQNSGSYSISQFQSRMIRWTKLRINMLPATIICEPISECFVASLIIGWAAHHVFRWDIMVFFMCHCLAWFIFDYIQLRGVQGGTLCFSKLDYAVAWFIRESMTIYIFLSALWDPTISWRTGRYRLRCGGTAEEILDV
The data set can be described thus: Inhibition of glucosylceramide synthase in human A549 cells at 250 uM after 35 mins by fluorometric analysis. It is filed as cell-based.

Data set [7] is described as follows: Cytotoxicity against human wild type fibroblasts at up to 300 uM after 24 hrs by MTT assay. It is filed as cell-based. The note with it: fibroblast. For orientation: Tetrazolium assays rely on reduction of a dye to a coloured formazan, in cell work by metabolically active cells.
In a further data set the target is Alpha-galactosidase (Coffea arabica, UniProt Q42656). Nature of the data set: Inhibition of alpha-galactosidase from coffee beans.
Chain of Alpha-galactosidase (Q42656 whole entry): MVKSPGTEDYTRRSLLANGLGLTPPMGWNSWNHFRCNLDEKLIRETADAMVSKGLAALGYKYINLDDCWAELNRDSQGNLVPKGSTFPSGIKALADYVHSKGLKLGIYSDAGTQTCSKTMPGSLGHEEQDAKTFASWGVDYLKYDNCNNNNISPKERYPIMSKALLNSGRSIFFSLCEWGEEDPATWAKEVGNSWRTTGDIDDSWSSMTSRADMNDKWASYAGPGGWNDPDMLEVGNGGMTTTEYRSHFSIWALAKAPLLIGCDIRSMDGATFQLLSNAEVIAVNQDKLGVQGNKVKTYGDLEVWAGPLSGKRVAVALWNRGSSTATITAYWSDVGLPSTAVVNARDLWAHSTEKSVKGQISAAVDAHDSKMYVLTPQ
In data set [8] the target is Probable alpha-glucosidase Os06g0675700 (Oryza sativa Japonica Group, UniProt Q653V7). The data set can be described thus: Inhibition of rice alpha-glucosidase.
Chain of Probable alpha-glucosidase Os06g0675700 (Q653V7 whole entry): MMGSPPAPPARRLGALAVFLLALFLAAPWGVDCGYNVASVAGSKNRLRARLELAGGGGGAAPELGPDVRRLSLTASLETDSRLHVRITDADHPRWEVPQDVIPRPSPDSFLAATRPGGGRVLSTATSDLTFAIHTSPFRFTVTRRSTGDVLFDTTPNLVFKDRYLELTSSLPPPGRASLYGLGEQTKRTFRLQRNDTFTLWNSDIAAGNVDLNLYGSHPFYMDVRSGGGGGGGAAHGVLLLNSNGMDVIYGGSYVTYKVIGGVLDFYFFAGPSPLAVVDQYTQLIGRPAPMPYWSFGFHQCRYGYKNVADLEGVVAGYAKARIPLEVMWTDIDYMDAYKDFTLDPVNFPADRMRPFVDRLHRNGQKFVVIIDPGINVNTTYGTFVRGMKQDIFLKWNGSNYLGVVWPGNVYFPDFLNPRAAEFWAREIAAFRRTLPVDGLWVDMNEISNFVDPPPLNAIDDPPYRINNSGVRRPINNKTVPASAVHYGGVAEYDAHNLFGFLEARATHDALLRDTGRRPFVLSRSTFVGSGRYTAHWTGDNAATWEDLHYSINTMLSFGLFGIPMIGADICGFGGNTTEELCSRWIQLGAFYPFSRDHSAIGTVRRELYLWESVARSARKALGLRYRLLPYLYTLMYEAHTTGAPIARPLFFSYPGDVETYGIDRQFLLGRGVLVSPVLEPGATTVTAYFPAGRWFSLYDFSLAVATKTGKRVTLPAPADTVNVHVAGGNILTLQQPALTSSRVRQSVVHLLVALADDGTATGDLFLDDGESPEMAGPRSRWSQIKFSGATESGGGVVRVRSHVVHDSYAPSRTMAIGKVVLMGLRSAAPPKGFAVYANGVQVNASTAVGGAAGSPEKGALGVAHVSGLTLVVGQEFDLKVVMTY
The target in another data set is T4, Beta-galactosidase (Bos taurus, UniProt Q58D55).
T4 sequence (Q58D55 whole entry): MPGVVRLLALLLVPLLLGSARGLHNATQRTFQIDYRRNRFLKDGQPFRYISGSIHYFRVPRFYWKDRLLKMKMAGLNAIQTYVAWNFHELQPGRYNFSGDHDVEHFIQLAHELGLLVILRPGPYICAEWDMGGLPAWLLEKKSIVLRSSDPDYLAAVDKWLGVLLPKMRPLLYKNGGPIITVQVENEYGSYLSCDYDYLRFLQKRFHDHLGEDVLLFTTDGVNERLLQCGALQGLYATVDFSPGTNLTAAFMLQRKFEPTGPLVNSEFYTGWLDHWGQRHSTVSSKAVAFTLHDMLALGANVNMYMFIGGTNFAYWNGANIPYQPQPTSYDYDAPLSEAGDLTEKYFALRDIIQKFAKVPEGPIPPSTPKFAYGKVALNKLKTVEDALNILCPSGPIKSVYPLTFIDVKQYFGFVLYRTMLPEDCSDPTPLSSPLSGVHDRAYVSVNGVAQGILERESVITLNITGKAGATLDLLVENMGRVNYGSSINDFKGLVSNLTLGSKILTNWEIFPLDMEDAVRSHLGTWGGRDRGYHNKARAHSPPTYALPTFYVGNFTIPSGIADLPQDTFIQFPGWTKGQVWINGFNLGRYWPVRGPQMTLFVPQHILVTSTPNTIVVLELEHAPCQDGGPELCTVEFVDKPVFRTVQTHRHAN
The data set can be described thus: Inhibition of bovine liver beta-galactosidase.

In data set [9] the target is T2, Lysosomal acid glucosylceramidase. The data set can be described thus: Inhibition of recombinant glucocerebrosidase in McIlvaine buffer at pH 5.2 after 10 mins by fluorometric analysis. The method in brief: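 Imiglucerase in McIlvaine buffer pH 5.2 containing 0.2% (w/v) sodium taurocholate and 0.1% (v/v) Triton X-100. Enzyme pre-incubated 30 min at 37 °C with inhibitor. Then 4 mM 4-methylumbelliferyl β-D-glucopyranoside (substrate solution), 10 min at 37 °C. Stop with 100 mM glycine/NaOH pH 10.6, fluorescence ex 355/em 460 nm. IC50 from % activity vs log[I], at least five concentrations.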

For data set [10] the target is unchanged. The data set can be described thus: Competitive inhibition of recombinant glucocerebrosidase.

Activity calls are given as the source filed them. The calls are words filed in the database; no cut-off is given here.

By inhibition is commonly meant the relative decrease from the control value, in per cent. Read a low inhibition as little suppression. A word on the IC50: it is the concentration at which inhibition is half-maximal. What is called Ki is the dissociation constant of the complex between target and ligand, obtained from inhibition or displacement.

Chain of Oligo-1,6-glucosidase IMA1 (P53051 whole entry): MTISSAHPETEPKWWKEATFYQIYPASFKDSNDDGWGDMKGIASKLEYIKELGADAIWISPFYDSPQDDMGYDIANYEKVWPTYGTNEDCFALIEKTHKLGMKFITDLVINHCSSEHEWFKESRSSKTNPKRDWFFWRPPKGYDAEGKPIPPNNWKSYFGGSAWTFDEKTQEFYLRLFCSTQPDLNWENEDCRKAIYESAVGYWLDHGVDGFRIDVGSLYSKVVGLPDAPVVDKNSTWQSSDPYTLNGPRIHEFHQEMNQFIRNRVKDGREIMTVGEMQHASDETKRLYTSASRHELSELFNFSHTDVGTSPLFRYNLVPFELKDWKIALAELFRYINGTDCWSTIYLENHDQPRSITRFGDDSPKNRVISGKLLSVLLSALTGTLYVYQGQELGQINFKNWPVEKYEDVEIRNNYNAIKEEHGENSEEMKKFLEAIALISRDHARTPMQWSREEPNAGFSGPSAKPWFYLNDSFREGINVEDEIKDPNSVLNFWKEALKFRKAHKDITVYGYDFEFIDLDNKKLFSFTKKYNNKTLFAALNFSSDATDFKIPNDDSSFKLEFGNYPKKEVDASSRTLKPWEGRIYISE

Take `O[C@@H]1[C@@H](O)[C@H](O)[C@@H](NCc2cn(CCC(c3ccccc3)c3ccccc3)nn2)[C@H](O)[C@H]1O`: in data set [1], the Ratio was 0.5. For the same molecule, the inhibition came to 73% in data set [2] and 18% in data set [6]. The half-inhibitory concentration (IC50) is > 100000 nM in data set [3]; 1800 nM in data set [5]; > 100000 nM at Alpha-galactosidase; > 100000 nM in [8]; > 100000 nM on Beta-galactosidase; 1500 nM in data set [9]. The outcome in data set [4] was inactive. The Activity entry in data set [7] was “Non-toxic”. In addition, in [10], the Ki came out at 770 nM.
Consider `O[C@@H]1[C@@H](O)[C@H](O)[C@@H](NCc2cn(CC34CC5CC(CC(C5)C3)C4)nn2)[C@H](O)[C@H]1O`, for which the Ratio in data set [1] was 0.7. The values for the inhibition in data set [2] and in data set [6] were 63% and 32%, respectively. Further, the IC50 in data set [3] was > 100000 nM; in data set [5], 1900 nM; against Alpha-galactosidase, > 100000 nM; in data set [8] it was > 100000 nM; at Beta-galactosidase it was > 100000 nM; in data set [9] it was 2200 nM. For the same molecule, the result in data set [4] was inactive. In data set [7], the Activity entry is “Non-toxic”. Moreover, in data set [10], the inhibition constant Ki came out at 1050 nM.

For the origin of these results see ChEMBL document CHEMBL1764970, “New glucocerebrosidase inhibitors by exploration of chemical diversity of N-substituted aminocyclitols using click chemistry and in situ screening” (J Med Chem, 2011).
